Assays:
[1] = tested on: Rat; experiment: concentration in plasma after dosing; settings: 0.25 h; dosed: Gemfibrozil; 4.29 mg/kg; oral; Male; Sprague-Dawley
[2] = tested on: Rat; experiment: concentration in plasma after dosing; settings: 2 h; dosed: Gemfibrozil; 4.29 mg/kg; oral; Male; Sprague-Dawley
[3] = tested on: Rat; experiment: concentration in plasma after dosing; settings: 10 min; dosed: Gemfibrozil; 50 mg/kg; oral; Male; Sprague-Dawley
[4] = tested on: Rat; experiment: concentration in brain after dosing; settings: 0.75 h; dosed: 2-Methyltetrahydrofuran; 40 mg/kg; iv; Male; Harlan Sprague Dawley
[5] = tested on: Rat; experiment: concentration in brain after dosing; settings: 2 min; dosed: 2-Methyltetrahydrofuran; 40 mg/kg; iv; Female; Harlan Sprague Dawley
[6] = tested on: Rat; experiment: concentration in brain after dosing; settings: 0.2 h; dosed: 2-Methyltetrahydrofuran; 40 mg/kg; iv; Male; Harlan Sprague Dawley
[7] = tested on: Rat; experiment: concentration in plasma after dosing; settings: 0.2 h; dosed: 2-Methyltetrahydrofuran; 40 mg/kg; iv; Male; Harlan Sprague Dawley
[8] = tested on: human; experiment: concentration in blood after dosing; negative times count back from the end of exposure; settings: dosed: trichloroethylene, 100 ppm, inhalation, person
Procedure, shortened: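 A PubMed search, classifier screening and manual review identified published in vivo toxicokinetic studies, which together with two structured collections supplied concentration-versus-time and amount-versus-time points. Points were mostly digitised from plot screenshots with WebPlotDigitizer, otherwise copied from tables. Dose, route, subject details and medium were hand-curated from each paper, and sampling and analytical methods are those of the sources, often unreported.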

[9] = tested on: Rat; experiment: concentration in liver after dosing; settings: 6 h; dosed: Perfluorooctane Sulfonate; 2 mg/kg; oral; Female; Harlan Sprague Dawley
[10] = tested on: Rat; experiment: concentration in liver after dosing; settings: 1848 h; dosed: Perfluorooctane Sulfonate; 20 mg/kg; oral; Male; Harlan Sprague Dawley
[11] = tested on: Rat; experiment: concentration in kidney after dosing; settings: 6 h; dosed: Perfluorooctane Sulfonate; 2 mg/kg; oral; Female; Harlan Sprague Dawley
[12] = tested on: Rat; experiment: concentration in kidney after dosing; settings: 24 h; dosed: Perfluorooctane Sulfonate; 20 mg/kg; oral; Male; Harlan Sprague Dawley
[13] = tested on: Rat; experiment: concentration in brain after dosing; settings: 0.5 h; dosed: Perfluorohexanoic Acid; 80 mg/kg; oral; Male; Harlan Sprague Dawley
[14] = tested on: Rat; experiment: concentration in brain after dosing; settings: 6 h; dosed: Perfluorohexanoic Acid; 80 mg/kg; oral; Male; Harlan Sprague Dawley
[15] = tested on: Rat; experiment: concentration in brain after dosing; settings: 1 h; dosed: Perfluorohexanoic Acid; 80 mg/kg; oral; Male; Harlan Sprague Dawley
[16] = tested on: Rat; experiment: concentration in liver after dosing; settings: 12 h; dosed: Perfluorohexanoic Acid; 80 mg/kg; oral; Male; Harlan Sprague Dawley
[17] = tested on: Rat; experiment: concentration in liver after dosing; settings: 1 h; dosed: Perfluorohexanoic Acid; 80 mg/kg; oral; Male; Harlan Sprague Dawley
[18] = tested on: Rat; experiment: concentration in plasma after dosing; settings: 0.5 h; dosed: Perfluorohexanoic Acid; 40 mg/kg; iv; Male; F344
[19] = tested on: Rat; experiment: concentration in plasma after dosing; settings: 0.75 h; dosed: Perfluorohexanoic Acid; 40 mg/kg; iv; Male; F344
[20] = tested on: Rat; experiment: concentration in plasma after dosing; settings: dosed: Perfluorohexanoic Acid, 40 mg/kg, iv, Male, F344
[21] = tested on: Rat; experiment: concentration in kidney after dosing; settings: 3 h; dosed: Perfluorohexanoic Acid; 80 mg/kg; oral; Female; Harlan Sprague Dawley
[22] = tested on: Rat; experiment: concentration in liver after dosing; settings: 12 h; dosed: Fluorotelomer alcohol 8+2; 80 mg/kg; oral; Female; Harlan Sprague Dawley
[23] = tested on: Rat; experiment: concentration in brain after dosing; settings: 6 h; dosed: Fluorotelomer alcohol 8+2; 24 mg/kg; oral; Male; Harlan Sprague Dawley
[24] = tested on: Rat; experiment: concentration in liver after dosing; settings: 1 h; dosed: Fluorotelomer alcohol 8+2; 80 mg/kg; oral; Female; Harlan Sprague Dawley
[25] = tested on: Rat; experiment: concentration in plasma after dosing; settings: 192 h; dosed: 678-39-7; 40 mg/kg; iv; Male; F344
[26] = tested on: Rat; experiment: concentration in kidney after dosing; settings: 6 h; dosed: Fluorotelomer alcohol 8+2; 24 mg/kg; oral; Male; Harlan Sprague Dawley
[27] = tested on: Rat; experiment: concentration in plasma after dosing; settings: dosed: 678-39-7, 12 mg/kg, iv, Male, F344
[28] = tested on: Rat; experiment: concentration in plasma after dosing; settings: dosed: 678-39-7, 40 mg/kg, iv, Male, F344
[29] = tested on: Rat; experiment: concentration in kidney after dosing; settings: 6 h; dosed: Fluorotelomer alcohol 8+2; 80 mg/kg; oral; Female; Harlan Sprague Dawley
[30] = tested on: Rat; experiment: concentration in kidney after dosing; settings: 0.5 h; dosed: Fluorotelomer alcohol 8+2; 80 mg/kg; oral; Female; Harlan Sprague Dawley
[31] = tested on: Rat; experiment: concentration in plasma after dosing; settings: dosed: Fluorotelomer alcohol 8+2, 12 mg/kg, oral, Male, Harlan Sprague Dawley

Cc1ccc(C)c(OCCCC(C)(C)C(=O)O)c1 [Gemfibrozil]
Settings	concentration in plasma [ng/mL]
[1]	1640
[2]	74.1
[3]	76500

CC1CCCO1 (stereo not drawn) [2-Methyltetrahydrofuran]
Settings	concentration in brain [ng/mL]	concentration in plasma [ng/mL]
[4]	11300	–
[5]	50400	–
[6]	25500	–
[7]	–	35700

ClC=C(Cl)Cl [trichloroethylene]
[8]
Settings	concentration in blood [ng/mL]
0 h, duration: 6 hr	1310
0.2145 h, duration: 4 hr	2070
0.2337 h, duration: 4 hr	1290
0.4864 h, duration: 4 hr	1450
0.9849 h, duration: 4 hr	714
0.9924 h, duration: 4 hr	513
1.967 h, duration: 4 hr	333
1.979 h, duration: 4 hr	268
3.961 h, duration: 4 hr	170
18 h, duration: 6 hr	1100
22 s, duration: 4 hr	1870
24 h, duration: 6 hr	562
29.5 min, duration: 4 hr	851
42 h, duration: 6 hr	1490
48 h, duration: 6 hr	1230
66 h, duration: 6 hr	2060
72 h, duration: 6 hr	1320
90 h, duration: 6 hr	1660
96 h, duration: 6 hr	1370
160 h, duration: 6 hr	921

concentration in blood [ng/mL], [8], during exposure
Settings	-6 h	-3.502 h	-3.499 h	-3.014 h	-3.003 h	-2.006 h	-1.997 h	-1.011 h	-1.009 h
duration: 4 hr	–	1670	881	1250	2120	2530	1520	1690	2830
duration: 6 hr	11.9	–	–	–	–	–	–	–	–

O=S(=O)([O-])C(F)(F)C(F)(F)C(F)(F)C(F)(F)C(F)(F)C(F)(F)C(F)(F)C(F)(F)F [Perfluorooctane Sulfonate]
Settings	concentration in kidney [ng/g]	concentration in liver [ng/g]
[9]	–	24500
[10]	–	59600
[11]	12700	–
[12]	67900	–

O=C(O)C(F)(F)C(F)(F)C(F)(F)C(F)(F)C(F)(F)F [Perfluorohexanoic Acid]
Settings	concentration in brain [ng/g]	concentration in kidney [ng/g]	concentration in liver [ng/g]	concentration in plasma [ng/mL]
[13]	2500	–	–	–
[14]	694	–	–	–
[15]	2670	–	–	–
[16]	–	–	2130	–
[17]	–	–	83600	–
[18]	–	–	–	4980
[19]	–	–	–	15200
[21]	–	38000	–	–

[20]
Settings	concentration in plasma [ng/mL]
3 h	1450
5 min	35700

O=C(O)CCC(F)(F)C(F)(F)C(F)(F)C(F)(F)C(F)(F)C(F)(F)C(F)(F)F [Fluorotelomer acid 7+3]
Settings	concentration in brain [ng/g]	concentration in kidney [ng/g]	concentration in liver [ng/g]	concentration in plasma [ng/mL]
[22]	–	–	7200	–
[23]	305	–	–	–
[24]	–	–	1620	–
[25]	–	–	–	49.7
[26]	–	1250	–	–
[29]	–	3960	–	–
[30]	–	435	–	–

concentration in plasma [ng/mL]
Settings	0.75 h	3 h	5 min	12 h
[27]	–	807	11.6	–
[28]	–	3090	25.4	–
[31]	313	–	–	197

Source: EPA's CvTdb concentration-time database
